Results: article PMC4878416 (Diabetes, 2016)

How the values were obtained:
CLK2 = CLK2 (Homo sapiens, UniProt P49760); assay: Human kinome profiling, CLK2; type: biochemical
How it was run: (§1)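 Human kinases profiled by commercial providers under their standard protocols; ATP within 15 μmol/L of the apparent KM for each enzyme.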

human β-cells = type: in vivo; details: 0.25 mg/kg/BW i.p. twice a week for 3 weeks, vs vehicle
How it was run: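 NSG mice (male, 8–10 weeks old) were grafted with 1,000 IEQ of human islets under the kidney capsule. From 1 week post-graft they received test compound (0.25 mg/kg i.p., 50% DMSO) or vehicle twice weekly for 3 weeks, followed by BrdU 100 mg/kg i.p. for 3 days and sacrifice at 6 h. Graft sections were co-stained for insulin or PDX-1 with BrdU, Ki67 or pHH3. 1,000–2,000 β-cells were counted per animal; n = 3–4; mean ± SEM; unpaired t test.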

CLK1 = CLK1 (Homo sapiens, UniProt P49759); assay: Human kinome profiling, CLK1; type: biochemical
Sequence of CLK1 (P49759 whole entry): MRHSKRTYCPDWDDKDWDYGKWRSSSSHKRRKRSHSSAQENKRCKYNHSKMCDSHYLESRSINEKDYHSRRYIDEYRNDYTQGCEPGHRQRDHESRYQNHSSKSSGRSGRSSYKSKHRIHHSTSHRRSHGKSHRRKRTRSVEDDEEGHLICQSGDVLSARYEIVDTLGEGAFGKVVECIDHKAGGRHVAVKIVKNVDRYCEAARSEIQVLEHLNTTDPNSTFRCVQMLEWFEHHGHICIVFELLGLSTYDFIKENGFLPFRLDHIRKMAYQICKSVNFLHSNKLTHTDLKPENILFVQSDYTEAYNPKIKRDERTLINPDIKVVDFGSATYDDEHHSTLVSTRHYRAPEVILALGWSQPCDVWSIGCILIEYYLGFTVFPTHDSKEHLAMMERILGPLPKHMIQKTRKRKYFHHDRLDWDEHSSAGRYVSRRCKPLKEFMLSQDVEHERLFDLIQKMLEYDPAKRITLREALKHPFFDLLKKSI
How it was run: as §1

[1] = tested on: α-cells of endogenous mouse pancreas; assay: α-cell proliferation in endogenous mouse pancreas; type: in vivo; details: 0.25 mg/kg/BW i.p. twice a week for 3 weeks
[2] = tested on: human islet cells (all cell types); assay: Proliferation of other cell types in the heterogeneous human islet cell culture; type: cell-based
CLK3 = CLK3 (Homo sapiens, UniProt P49761); assay: Human kinome profiling, CLK3; type: biochemical
Sequence of CLK3 (P49761 whole entry): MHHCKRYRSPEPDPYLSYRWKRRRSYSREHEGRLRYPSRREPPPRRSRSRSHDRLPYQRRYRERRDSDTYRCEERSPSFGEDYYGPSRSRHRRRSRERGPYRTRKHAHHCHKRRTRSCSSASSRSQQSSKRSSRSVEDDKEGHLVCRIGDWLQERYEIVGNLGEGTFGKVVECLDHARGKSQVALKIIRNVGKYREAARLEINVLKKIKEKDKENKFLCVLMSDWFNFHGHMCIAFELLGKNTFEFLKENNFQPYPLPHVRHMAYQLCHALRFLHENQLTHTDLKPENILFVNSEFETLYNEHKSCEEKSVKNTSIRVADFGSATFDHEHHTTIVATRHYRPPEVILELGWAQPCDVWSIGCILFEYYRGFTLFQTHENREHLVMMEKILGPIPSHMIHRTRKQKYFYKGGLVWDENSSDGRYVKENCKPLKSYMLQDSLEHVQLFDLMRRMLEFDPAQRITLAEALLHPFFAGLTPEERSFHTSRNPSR
How it was run: as §1

[3] = tested on: p27KIP phosphorylation (S10); assay: Western blot of p27KIP phosphorylation; type: cell-based, rat; details: INS-1E cells, 24 or 48 h, 10 μmol/L harmine or 0.5 μmol/L 5-IT
How it was run: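 Cells were treated after overnight attachment and lysed in RIPA buffer. Western blots were probed for p27KIP S10 phosphorylation, with actin as loading control.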

DYRK1A = DYRK1A (Homo sapiens, UniProt Q13627); assay: Human kinome profiling, DYRK1A; type: biochemical; details: 100 nmol/L
intact human islets = type: cell-based; details: intact islets of three donors, 1 μmol/L, 6 days
How it was run: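 Intact islets from three donors received DMSO or 1 μmol/L test compound for 6 days, and expression was averaged geometrically. Fold changes were regressed by five-dimensional least squares against published expression data from sorted α, β, acinar, large-duct, small-duct and uncharacterised islet cells to estimate cell-mass changes. Significance was assessed by randomising the assignment of sorted replicate samples to cell types.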

DYRK3 = target: T1, DYRK3 (Homo sapiens, UniProt O43781); assay: Human kinome profiling, DYRK3; type: biochemical
T1 sequence (O43781 1-588): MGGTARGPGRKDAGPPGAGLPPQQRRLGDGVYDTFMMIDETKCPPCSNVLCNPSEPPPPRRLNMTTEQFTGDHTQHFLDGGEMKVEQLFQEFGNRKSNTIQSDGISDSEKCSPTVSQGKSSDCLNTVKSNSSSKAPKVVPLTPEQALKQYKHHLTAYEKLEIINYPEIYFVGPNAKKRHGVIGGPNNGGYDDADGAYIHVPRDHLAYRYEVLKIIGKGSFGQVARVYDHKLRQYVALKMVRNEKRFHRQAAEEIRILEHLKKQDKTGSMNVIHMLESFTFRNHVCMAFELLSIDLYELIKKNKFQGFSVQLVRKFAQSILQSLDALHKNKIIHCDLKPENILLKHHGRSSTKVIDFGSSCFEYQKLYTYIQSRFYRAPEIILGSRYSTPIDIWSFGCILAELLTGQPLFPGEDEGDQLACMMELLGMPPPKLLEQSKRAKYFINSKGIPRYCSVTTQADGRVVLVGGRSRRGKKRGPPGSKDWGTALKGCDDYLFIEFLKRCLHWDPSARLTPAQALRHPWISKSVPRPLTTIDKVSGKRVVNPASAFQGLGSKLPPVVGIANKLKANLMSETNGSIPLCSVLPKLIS
How it was run: as §1

DYRK2 = target: T2, DYRK2 (Homo sapiens, UniProt Q92630); assay: Human kinome profiling, DYRK2; type: biochemical
T2 sequence (Q92630 1-601): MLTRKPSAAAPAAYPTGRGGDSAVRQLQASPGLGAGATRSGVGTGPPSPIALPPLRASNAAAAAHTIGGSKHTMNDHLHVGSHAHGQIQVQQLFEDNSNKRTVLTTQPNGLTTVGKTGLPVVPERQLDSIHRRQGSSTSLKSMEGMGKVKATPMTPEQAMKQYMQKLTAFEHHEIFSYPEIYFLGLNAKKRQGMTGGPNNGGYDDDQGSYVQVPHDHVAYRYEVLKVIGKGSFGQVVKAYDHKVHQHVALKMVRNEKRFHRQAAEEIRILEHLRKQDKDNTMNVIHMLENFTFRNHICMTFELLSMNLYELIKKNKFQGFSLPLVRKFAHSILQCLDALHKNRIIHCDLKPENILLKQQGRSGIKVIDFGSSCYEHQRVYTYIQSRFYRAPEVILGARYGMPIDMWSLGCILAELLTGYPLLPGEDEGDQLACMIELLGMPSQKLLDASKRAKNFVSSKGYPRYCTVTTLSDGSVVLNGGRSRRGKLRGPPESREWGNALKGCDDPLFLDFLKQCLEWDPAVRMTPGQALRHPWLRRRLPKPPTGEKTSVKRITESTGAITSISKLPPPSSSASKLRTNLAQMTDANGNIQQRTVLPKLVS
How it was run: as §1

DYRK1B = DYRK1B (Homo sapiens, UniProt Q9Y463); assay: Human kinome profiling, DYRK1B; type: biochemical
Sequence of DYRK1B (Q9Y463 whole entry): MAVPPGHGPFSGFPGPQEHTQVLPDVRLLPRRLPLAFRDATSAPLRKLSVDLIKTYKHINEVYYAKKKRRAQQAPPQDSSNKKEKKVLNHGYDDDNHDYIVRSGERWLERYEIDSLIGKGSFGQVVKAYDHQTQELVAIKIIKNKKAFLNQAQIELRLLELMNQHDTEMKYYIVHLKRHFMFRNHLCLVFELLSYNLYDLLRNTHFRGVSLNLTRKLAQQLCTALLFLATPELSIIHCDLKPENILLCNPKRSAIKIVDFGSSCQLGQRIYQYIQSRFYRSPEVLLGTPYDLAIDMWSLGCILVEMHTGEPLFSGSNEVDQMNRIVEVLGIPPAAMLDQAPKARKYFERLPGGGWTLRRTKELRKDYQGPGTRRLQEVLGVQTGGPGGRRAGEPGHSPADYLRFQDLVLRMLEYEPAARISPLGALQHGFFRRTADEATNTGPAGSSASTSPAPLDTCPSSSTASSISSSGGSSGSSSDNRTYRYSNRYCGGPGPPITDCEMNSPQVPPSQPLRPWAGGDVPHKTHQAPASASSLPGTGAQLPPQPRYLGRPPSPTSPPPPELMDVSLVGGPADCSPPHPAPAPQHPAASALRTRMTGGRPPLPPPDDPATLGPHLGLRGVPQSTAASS
How it was run: as §1

[4] = tested on: α-cells of human islet grafts; assay: α-cell proliferation in human islets grafted under the mouse kidney capsule; type: in vivo; details: 0.25 mg/kg/BW i.p. twice a week for 3 weeks

Sequence of CLK2 (P49760 whole entry): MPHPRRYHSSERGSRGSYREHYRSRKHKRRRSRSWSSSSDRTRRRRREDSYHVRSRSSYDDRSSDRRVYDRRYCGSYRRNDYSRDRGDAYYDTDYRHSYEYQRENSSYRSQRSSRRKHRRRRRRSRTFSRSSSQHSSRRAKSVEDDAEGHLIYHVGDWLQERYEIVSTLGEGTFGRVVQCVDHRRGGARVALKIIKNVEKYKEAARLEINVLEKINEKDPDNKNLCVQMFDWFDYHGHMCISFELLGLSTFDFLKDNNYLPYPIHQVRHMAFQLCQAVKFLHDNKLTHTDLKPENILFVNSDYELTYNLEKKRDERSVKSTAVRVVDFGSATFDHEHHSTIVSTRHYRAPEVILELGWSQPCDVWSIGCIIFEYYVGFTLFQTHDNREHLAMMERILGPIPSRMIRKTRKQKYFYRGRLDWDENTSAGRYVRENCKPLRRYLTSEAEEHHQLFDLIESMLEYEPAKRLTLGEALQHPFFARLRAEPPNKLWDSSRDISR

remaining activity CLK2 (CLK2; 100 nmol/L): < 10% | IC50 (CLK2; read-out: IC50 CLK2, ATP within 15 μmol/L of apparent KM): 10 nM | remaining activity CLK1 (CLK1; 100 nmol/L): < 10% | IC50 (CLK1; read-out: IC50 CLK1, ATP within 15 μmol/L of apparent KM): 36 nM | remaining activity CLK3 (CLK3; 100 nmol/L): < 10% | IC50 (CLK3; read-out: IC50 CLK3, ATP within 15 μmol/L of apparent KM): 195 nM | remaining activity DYRK1A (DYRK1A): < 10% | remaining activity DYRK3 (DYRK3; 100 nmol/L): < 10% | IC50 (DYRK3; read-out: IC50 DYRK3, ATP within 15 μmol/L of apparent KM): 3 nM | remaining activity DYRK2 (DYRK2; 100 nmol/L): < 10% | IC50 (DYRK2; read-out: IC50 DYRK2, ATP within 15 μmol/L of apparent KM): 6 nM | remaining activity DYRK1B (DYRK1B; 100 nmol/L): < 10% | IC50 (DYRK1B; read-out: IC50 DYRK1B, ATP within 15 μmol/L of apparent KM): 10 nM
SMILES: Nc1ncnc2c1c(I)cn2[C@@H]1O[C@H](CO)[C@@H](O)[C@H]1O [5-IT, 5-iodotubercidin]
increase in BrdU incorporation in β-cells of human islet grafts (human β-cells; P < 0.01): approximately fivefold | increase in Ki67 staining of β-cells of human islet grafts (human β-cells; P < 0.05): approximately sixfold | increase in PDX1/BrdU double-positive cells in human islet grafts (human β-cells; P < 0.05): approximately fourfold | increase in PDX1/Ki67 double-positive cells in human islet grafts (human β-cells; P < 0.05): approximately sixfold | increase in pHH3 immunostaining of β-cells of human islet grafts (human β-cells; P < 0.05): ~10 fold | α-cell proliferation in endogenous mouse pancreas, treated vs nontreated [1]: no significant alterations | proliferation of all cell types in the heterogeneous culture system [2]: did not induce proliferation of all cell types | p27KIP phosphorylation [3]: decrease | increase in α-cell mass predicted by gene expression results (intact human islets; 95% CI 4.6–7.5): 6.1% | β-cell mass increase that could account for gene expression changes (intact human islets; 95% CI 5.8–9.2): 7.5% | α-cell proliferation in human islet grafts, treated vs nontreated [4]: no significant alterations
